Experimental data: ChEMBL document CHEMBL1147045, “Targeting thioredoxin reductase is a basis for cancer therapy by arsenic trioxide” (2007)
Active and inactive are the calls of the source. The rule behind the calls is not given here.

Assays:
Escherichia coli = test: Inhibition of Escherichia coli thioredoxin upto 5 uM by insulin reduction method
Outline: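 25 nM E. coli TrxR plus 2 μM E. coli Trx were preincubated with ATO for 30 min in 50 mM Tris·HCl/1 mM EDTA pH 7.5 with 200 μM NADPH. Then 200 μM NADPH/160 μM insulin was added and A340 followed. Activity was taken as ΔA340/min over the initial 5 min.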

MCF7 [1] = test: Inhibition of human MCF7 cell growth after 24 hrs by XTT assay; format: functional, cell-based
Outline: (§1)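 MCF-7 cells in RPMI 1640/10% FCS were seeded at 6 × 10^3 cells per well, grown overnight, then exposed to ATO for 24 or 48 h. Medium was replaced with XTT labeling mixture for 3 h and A492 of the formazan read as the measure of proliferation/viability.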

MCF7 [2] = test: Reduction of human MCF7 cell growth at 2.5 uM after 48 hrs by XTT assay; format: functional, cell-based; outline: as §1
MCF7 [3] = test: Reduction of human MCF7 cell growth at 5.0 uM after 48 hrs by XTT assay; format: functional, cell-based; outline: as §1
[4] = biological target: T1, Thioredoxin reductase 1, cytoplasmic (Rattus norvegicus) (UniProt O89049); test: Inhibition of NADPH-reduced rat recombinant TrxR1 at 0.1 uM attenuated in presence of 1 mM Glutathione after 30 minis
T1 sequence (whole entry): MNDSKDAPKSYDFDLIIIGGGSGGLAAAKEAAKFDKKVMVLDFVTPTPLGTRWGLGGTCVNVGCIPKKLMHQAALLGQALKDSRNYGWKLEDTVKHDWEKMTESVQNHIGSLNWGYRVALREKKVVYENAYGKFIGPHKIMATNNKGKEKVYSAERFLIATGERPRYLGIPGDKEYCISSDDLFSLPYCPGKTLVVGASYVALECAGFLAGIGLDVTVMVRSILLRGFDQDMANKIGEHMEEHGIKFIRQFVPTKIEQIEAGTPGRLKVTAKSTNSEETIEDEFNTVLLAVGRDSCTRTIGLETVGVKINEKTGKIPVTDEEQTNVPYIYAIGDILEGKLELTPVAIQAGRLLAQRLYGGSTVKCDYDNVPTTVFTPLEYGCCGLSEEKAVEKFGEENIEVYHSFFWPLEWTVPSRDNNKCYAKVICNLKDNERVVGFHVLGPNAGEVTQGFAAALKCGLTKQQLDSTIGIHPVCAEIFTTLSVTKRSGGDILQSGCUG
Outline: (§2)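 NADPH-reduced rat TrxR (10 nM) with 2 μM human Trx, with or without 1 mM GSH, was incubated with ATO for 30 min in Tris/EDTA pH 7.5 containing 200 μM NADPH. Trx-system activity was read after adding 200 μM NADPH/160 μM insulin, as ΔA340/min over the initial 5 min.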

[5] = biological target: T1, Thioredoxin reductase 1, cytoplasmic (Rattus norvegicus); test: Inhibition of NADPH-reduced rat recombinant TrxR1 at 0.25 uM attenuated in presence of 1 mM Glutathione after 30 minis; outline: as §2
[6] = biological target: T1, Thioredoxin reductase 1, cytoplasmic (Rattus norvegicus); test: Inhibition of NADPH-reduced rat recombinant TrxR1 at >0.5 uM attenuated in presence of 1 mM Glutathione after 30 minis; outline: as §2
[7] = biological target: T1, Thioredoxin reductase 1, cytoplasmic (Rattus norvegicus); test: Inhibition of NADPH-reduced rat recombinant TrxR1 assessed as […] by DTNB reduction assay
Outline: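 Recombinant rat TrxR1 (50 nM), NADPH-reduced, was preincubated with ATO (0.05–5 μM) for 30 min in 50 mM Tris·HCl/1 mM EDTA pH 7.5 with 200 μM NADPH. Activity was then measured with 5 mM DTNB by following A412; the rate was the slope over the initial 2 min. Duplicate experiments; IC50 after 30-min incubation.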

MCF7 [8] = test: Reduction of glutathione synthesis in human MCF7 cells at 25 uM after 25 hrs; format: functional; set-up: scale not given: the % may be the effect or the level left

| SMILES | Activity (Escherichia coli) | Activity (MCF7 [1]) | Activity (MCF7 [2]) | Activity (MCF7 [3]) | Activity [4] | Activity [5] | Activity [6] | Activity [7] | Activity (MCF7 [8]) [%] |
| --- | --- | --- | --- | --- | --- | --- | --- | --- | --- |
| O=[As][As+](=O)[O-] (centres undefined) | inactive | inactive | Active | Active | Active | Active | inactive | inactive |  |
| CCCCS(=N)(=O)CCC(N)C(=O)O (centres undefined) [BUTHIONINE SULFOXIMINE] |  |  |  |  |  |  |  |  | 80 |
